Yeast life ext = extends the lifespan of yeast. S. cerevisiae growth with nicotinamide, OD615; deaD strain in restrictive glucose medium. inhibition of the nicotinamide effect, % at 10 µM. 130,000 tested, 0.68% active. AID 775;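 active = inhibition above a set limit, placed 3 SD over the median of all compounds, cut at about 26% in these data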;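 also: 0% = nicotinamide-treated wells and 100% = cells grown without nicotinamide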
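Test system – modified budding yeast, DeaD strain · Compound – single dose 10 µM compound, 0.25% DMSO · Times – culture preincubation 4 h, compound exposure 48 h, both 30 °C · Detection – optical density (absorbance) at 615 nm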
SDO1 yeast rescue = restores growth of sdo1-depleted yeast | 140,000 tested, 0.21% active | z-score at 10 µM | S. cerevisiae sdo1-depleted JHY4D growth rescue, OD600 30 h; stronger effect = higher value; pdr5 snq2 efflux-pump mutant strain;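 active = z-score above 3 at both the 24 hr and the 30 hr optical density reads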;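 also: z-score against mean and SD of all compound wells on the same plate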
HCT116 bCat-KO = beta-catenin-lacking colon tumor cell growth suppression; HCT116 beta-catenin knockout viability, CellTiter-Glo, 60 h; stronger effect = lower value; viability, % at 10 µM; 140,000 tested, 1.5% active; AID 818;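 active = viability at or under a set limit, the compound median less 4 SD, cut at about 6% in these data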;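 also: 0% = Hyamine 1622 control at 20 µM and 100% = untreated cell control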
Yeast growth inh = chemicals that inhibit yeast BB579 growth in restrictive medium (lifespan-shortening candidates). S. cerevisiae BB579 growth, OD615, 48 h. inhibition, % at 10 µM. 140,000 tested, 0.51% active. AID 804;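 active = inhibition above a set limit, 3 SD over the mean compound inhibition, cut at about 44% in these data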
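Assay system – yeast BB579 (DeaD) · Dosing – single compound dose of 10 µM, 0.25% DMSO final · Detection – OD615 turbidity measurement · Buffer or medium – CSMM-D restrictive synthetic medium containing dextrose (glucose) · Benchmarks – positive control amphotericin B 10 µg/mL · Incubation – 48 h exposure, 30 °C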
PTEN del growth = suppresses growth of cells with PTEN deletion | viability, % at 10 µM | HCT116 PTEN-null viability, CellTiter-Glo, 60 h; stronger effect = lower value | AID 827 | 140,000 tested, 1.2% active;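 active = viability at or below a set limit, 4 SD under the median of all tested compounds, cut at about 3.7% in these data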;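 also: PTEN knockout HCT116 line with beta catenin targeted HCT116 as companion control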
SDO1 rescue DR = SDO1-depleted yeast growth rescue confirmation. OD recovery (no concentration beside the values). S. cerevisiae JHY4D (SDO1-depleted) growth rescue, OD600, 30 h; stronger effect = higher value; efflux-deficient strain, SNQ2 and PDR5 mutated. AID 949. 440 tested, 44% active. shares compounds with SDO1 yeast rescue;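 active = yeast growth recovered at 30 hours, either rising with dose fitted slope above 0.001 or with average optical density gain above 0.07, some results past the limit were not filed as active; inactive = growth falling with dose or no effect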;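 also: gain in OD600 from 0 h to 30 h averaged across all seven doses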
The depositor's hits bear a star. Sampled rows, rich in hits. Any-hit rate of the full collection: about 2.8%.

SMILES | Yeast life ext | SDO1 yeast rescue | HCT116 bCat-KO | Yeast growth inh | PTEN del growth | others
COc1ccccc1N=Cc1c(O)n(C)c(=O)n(C)c1=O | -24.4 | 3.23* | 92.0 | -20.8 | 94.9 | SDO1 rescue DR=0.0833*
NC(=O)c1cn(C2OC(CO)C(O)C2O)c2ncnc(N)c12 (stereo unspecified) | -1.5 | 1.24 | 2.7* | -30.0 | 3.0*
CCCCn1c(O)c(C(C)=NCC2CCCO2)c(=O)[nH]c1=O (stereo unspecified) | 7.0 | -0.11 | 101.2 | -54.9 | 112.1
Cc1ccc(NC2=NCCCS2)c(C)c1C | 6.8 | -0.57 | 77.0 | -3.3 | 85.3
Nc1c2c(nc3sc4c(c13)CCCC4)CCCCC2 | 0.1 | -0.47 | 4.1* | -50.5 | 7.5
Cc1ccc(/C=C2\C(=O)NC(=O)N(CCc3ccc(F)cc3)C2=O)o1 | 39.3* | -0.16 | 93.9 | -36.8 | 98.6
Cc1cc(C)c(S(=O)(=O)NCC2CCC(C(=O)N3CCC4(CC3)OCCO4)CC2)c(C)c1 (stereo unspecified) | -7.4 | -0.23 | 84.7 | -14.5 | 69.5
CC1(C)NCCN2C(=O)CSC21 (stereo unspecified) | -6.7 | 0.43 | 84.2 | -24.2 | 97.6
COc1ccc(Oc2cc(NC(=O)c3nn(C)cc3[N+](=O)[O-])cc([N+](=O)[O-])c2)cc1 | -11.1 | -0.73 | 1.6* | -49.6 | 1.4*
C1=C(CCNCc2ccccc2)CCCC1 | 6.0 | 0.63 | 93.0 | -6.7 | 97.6
CCCC1COC(Cn2cncn2)(c2ccc(Cl)cc2Cl)O1 (stereo unspecified) | -23.0 | -1.66 | 70.3 | 93.5* | 66.8
c1ccc(Cn2ccnc2)cc1 | 8.9 | 0.39 | 93.4 | -16.1 | 92.7
O=C(N/N=C/c1c(O)n(CCC2=CCCCC2)c(=O)[nH]c1=O)c1ccccc1 | 1.6 | 1.02 | 50.8 | -13.1 | 62.7
Clc1ccc(COC(Cn2ccnc2)c2ccc(Cl)cc2Cl)cc1 (stereo unspecified) | -8.8 | -2.09 | 46.6 | 97.2* | 46.2
Cc1cccc(CN(C)C)c1OC(=O)N(C)C | 28.7* | 1.34 | 93.0 | 19.2 | 98.0
Cc1nn(Cc2ccccc2)c(Cl)c1C(=O)NC1CCCc2ccccc21 (stereo unspecified) | 11.4 | -0.25 | 82.8 | -9.8 | 75.7
C[N+]1=C(/C=C/Nc2ccccc2)C(C)(C)c2ccccc21 | 19.4 | 6.15* | 52.4 | -27.9 | 54.2 | SDO1 rescue DR=0.136*
CN(C=O)CP(=O)(O)CN(C)C=O | -11.4 | 1.21 | 96.0 | -27.9 | 91.8
Clc1ccc(CSC(Cn2ccnc2)c2ccc(Cl)cc2Cl)cc1 (stereo unspecified) | -8.6 | -2.6 | 15.7 | 97.9* | 12.3
Nc1ccccc1N=Cc1c(O)n(CCC2=CCCCC2)c(=O)[nH]c1=O | -8.7 | 7.39* | 82.1 | -34.8 | 82.5 | SDO1 rescue DR=0.0594
CC[n+]1c(SC)ccc2cc(OC)ccc21 | 13.1 | 0.02 | 96.6 | -29.4 | 94.7
CCn1nc(-c2ccccc2)nc2c(=O)n(C)c(=O)nc1-2 | -14.4 | -2.31 | 0.7* | 100.0* | 1.4*
